*1 amine or outer side, *2 acyl side, *3 side chain or, on linkers, in order; H or OH if unused. Where a SMILES comes first, the peptide text is derived from it. Bridges are numbered along the chain shown (N, C = ends). Roman numbers before positions name the chains, in order. [ ]: non-standard residue; d: D form. Pro(4R-SH) = O=C([C@@H]1C[C@@H](S[*:3])CN1[*:1])[*:2]; Pro(4S-SH) = O=C([C@@H]1C[C@H](S[*:3])CN1[*:1])[*:2]; hCys = N[C@@H](CCS)C(=O)O; Orn = NCCC[C@H](N)C(=O)O; Sar = CNCC(=O)O
Columns and labels:
Oryctolagus cuniculus = species on record: Oryctolagus cuniculus; assay: Agonist efficacy assessed from contractile responses on rabbit aorta (AT1); assay type: functional
Summary of the method: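 Rabbit thoracic aortic rings held in 20-mL baths of Krebs-bicarbonate at 37 °C, gassed with 5% CO2 in oxygen. Resting tension 4.0 g, 90-min equilibration. Peptides added cumulatively until maximal response. EC50 read graphically from the curves as the concentration giving 50% of maximal contraction.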

[1] = biological target: T1, Angiotensin II receptor (AT-1) type-1 (Rattus norvegicus, UniProt P29089+P25095); assay: In vitro binding affinity to the angiotensin II receptor, type 1 in rat liver
T1 sequence (P29089 whole entry): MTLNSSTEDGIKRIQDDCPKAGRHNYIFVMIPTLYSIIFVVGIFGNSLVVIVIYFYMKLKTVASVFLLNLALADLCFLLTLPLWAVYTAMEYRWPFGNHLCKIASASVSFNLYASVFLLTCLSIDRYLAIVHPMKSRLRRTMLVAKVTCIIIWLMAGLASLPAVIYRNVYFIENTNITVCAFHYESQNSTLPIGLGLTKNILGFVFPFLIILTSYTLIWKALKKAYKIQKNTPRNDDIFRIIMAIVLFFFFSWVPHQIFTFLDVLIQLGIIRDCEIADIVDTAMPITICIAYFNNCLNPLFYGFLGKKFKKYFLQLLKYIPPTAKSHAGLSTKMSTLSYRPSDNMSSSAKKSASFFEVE
T1 sequence (P25095 whole entry): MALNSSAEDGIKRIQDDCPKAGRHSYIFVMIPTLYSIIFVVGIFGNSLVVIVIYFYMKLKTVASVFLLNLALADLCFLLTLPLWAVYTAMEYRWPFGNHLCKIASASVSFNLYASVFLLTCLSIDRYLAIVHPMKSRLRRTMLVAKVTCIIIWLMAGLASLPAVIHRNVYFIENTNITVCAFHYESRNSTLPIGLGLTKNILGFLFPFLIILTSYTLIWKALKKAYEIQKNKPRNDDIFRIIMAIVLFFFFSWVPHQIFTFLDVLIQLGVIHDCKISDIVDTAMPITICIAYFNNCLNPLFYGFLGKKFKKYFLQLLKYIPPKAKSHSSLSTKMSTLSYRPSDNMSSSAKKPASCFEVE
Summary of the method: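 Buffer: 50 mM NaH2PO4 pH 7.1 with 100 μM bacitracin, 0.2% BSA, 100 mM NaCl, 10 mM MgCl2, 1 mM EGTA. Incubated 1 h at 25 °C, then filtered, and filters counted. IC50 from weighted nonlinear regression to the mass action equation.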

Row | Compound | EC50 (Oryctolagus cuniculus) [nM] | IC50 [1] [nM]
1 | H-DRVYIHPFHL-OH | > 10000 | 300
2 | CNCC(=O)N[C@@H](CCCN=C(N)N)C(=O)N[C@H]1CSS[C@H]2C[C@@H](C(=O)N[C@@H](Cc3c[nH]cn3)C(=O)N3CCC[C@H]3C(=O)N[C@@H](Cc3ccccc3)C(=O)O)N(C2)C(=O)[C@H](Cc2ccc(O)cc2)NC1=O (H-[Sar]RCY[Pro(4S-SH)]HPF-OH; disulfide 3-5) |  | 62
3 | CNCC(=O)N[C@@H](CCCN=C(N)N)C(=O)N1C[C@@H]2C[C@H]1C(=O)N[C@@H](Cc1ccc(O)cc1)C(=O)N[C@H](C(=O)N[C@@H](Cc1c[nH]cn1)C(=O)N1CCC[C@H]1C(=O)N[C@@H](Cc1ccccc1)C(=O)O)CCSS2 (H-[Sar]R[Pro(4S-SH)]Y[hCys]HPF-OH; disulfide 3-5) | 440 | 510
4 | CNCC(=O)N[C@@H](CCCN=C(N)N)C(=O)N[C@H]1CCC(=O)NCCCC[C@@H](C(=O)N[C@@H](Cc2c[nH]cn2)C(=O)N2CCC[C@H]2C(=O)N[C@@H](Cc2ccccc2)C(=O)O)NC(=O)[C@H](Cc2ccc(O)cc2)NC1=O (H-[Sar]REYKHPF-OH; lactam 3-5) |  | 89
5 | CNCC(=O)N[C@@H](CCCN=C(N)N)C(=O)N[C@H](C(=O)N[C@@H](Cc1ccc(O)cc1)C(=O)N[C@H]1CSSC[C@@H](C(=O)O)NC(=O)[C@@H]2CCCN2C(=O)[C@H](Cc2c[nH]cn2)NC1=O)C(C)C (H-[Sar]RVYCHPC-OH; disulfide 5-8) |  | 1200
6 | CC[C@H](C)[C@H](NC(=O)[C@H](Cc1ccc(O)cc1)NC(=O)[C@@H](NC(=O)[C@@H](N)CCCN=C(N)N)C(C)C)C(=O)N[C@@H](Cc1c[nH]cn1)C(=O)N1CCC[C@H]1C(=O)N[C@@H](Cc1ccccc1)C(=O)O [ANGIOTENSIN III] | 32 | 5.57
7 | CNCC(=O)N[C@@H](CCCN=C(N)N)C(=O)N1C[C@H]2C[C@H]1C(=O)N[C@@H](Cc1ccc(O)cc1)C(=O)N[C@H](C(=O)N[C@@H](Cc1c[nH]cn1)C(=O)N1CCC[C@H]1C(=O)N[C@@H](Cc1ccccc1)C(=O)O)CSS2 (H-[Sar]R[Pro(4R-SH)]YCHPF-OH; disulfide 3-5) |  | 87
8 | CNCC(=O)N[C@@H](CCCN=C(N)N)C(=O)N[C@H]1CCSS[C@@H]2C[C@@H](C(=O)N[C@@H](Cc3c[nH]cn3)C(=O)N3CCC[C@H]3C(=O)N[C@@H](Cc3ccccc3)C(=O)O)N(C2)C(=O)[C@H](Cc2ccc(O)cc2)NC1=O (H-[Sar]R[hCys]Y[Pro(4R-SH)]HPF-OH; disulfide 3-5) | 13 | 1.3
9 | CNCC(=O)N[C@@H](CCCN=C(N)N)C(=O)N1C[C@@H]2C[C@H]1C(=O)N[C@@H](Cc1ccc(O)cc1)C(=O)N[C@H](C(=O)N[C@@H](Cc1c[nH]cn1)C(=O)N1CCC[C@H]1C(=O)N[C@@H](Cc1ccccc1)C(=O)O)CSSC[C@H](C(=O)N[C@H](Cc1c[nH]cn1)C(=O)N1CCC[C@@H]1C(=O)N[C@H](Cc1ccccc1)C(=O)O)NC(=O)[C@@H](Cc1ccc(O)cc1)NC(=O)[C@H]1C[C@H](CN1C(=O)[C@@H](CCCN=C(N)N)NC(=O)CNC)SS2 | 460 | 190
10 | CC[C@H](C)[C@H](NC(=O)[C@H](Cc1ccc(O)cc1)NC(=O)[C@@H](NC(=O)[C@H](CCCNC(=N)N)NC(=O)[C@@H](N)CC(=O)O)C(C)C)C(=O)N[C@@H](Cc1cnc[nH]1)C(=O)N1CCC[C@H]1C(=O)N[C@@H](Cc1ccccc1)C(=O)O [ANGIOTENSIN II] | 2.5 | 
11 | CNCC(=O)N[C@@H](CCCN=C(N)N)C(=O)N[C@H]1CSSCC[C@@H](C(=O)N[C@@H](Cc2c[nH]cn2)C(=O)N2CCC[C@H]2C(=O)N[C@@H](Cc2ccccc2)C(=O)O)NC(=O)[C@H](Cc2ccc(O)cc2)NC1=O (H-[Sar]RCY[hCys]HPF-OH; disulfide 3-5) |  | 2.6
12 | CNCC(=O)N[C@@H](CCCN=C(N)N)C(=O)N1C[C@@H]2C[C@H]1C(=O)N[C@@H](Cc1ccc(O)cc1)C(=O)N[C@H](C(=O)N[C@@H](Cc1c[nH]cn1)C(=O)N1CCC[C@H]1C(=O)N[C@@H](Cc1ccccc1)C(=O)O)CSS[C@H]1C[C@@H](C(=O)N[C@@H](Cc3ccc(O)cc3)C(=O)N[C@H](C(=O)N[C@@H](Cc3c[nH]cn3)C(=O)N3CCC[C@H]3C(=O)N[C@@H](Cc3ccccc3)C(=O)O)CSS2)N(C(=O)[C@H](CCCN=C(N)N)NC(=O)CNC)C1 (I: H-[Sar]R[Pro(4S-SH)]YCHPF-OH / II: H-[Sar]R[Pro(4S-SH)]YCHPF-OH; disulfide I:3-II:5, I:5-II:3) | 870 | 110
13 | CNCC(=O)N[C@@H](CCCN=C(N)N)C(=O)N[C@H]1CC(=O)NCCCC[C@@H](C(=O)N[C@@H](Cc2c[nH]cn2)C(=O)N2CCC[C@H]2C(=O)N[C@@H](Cc2ccccc2)C(=O)O)NC(=O)[C@H](Cc2ccc(O)cc2)NC1=O (H-[Sar]RDYKHPF-OH; lactam 3-5) | 53 | 12
14 | CNCC(=O)N[C@@H](CCCN=C(N)N)C(=O)N[C@H]1CSSC[C@@H](C(=O)N[C@@H](Cc2c[nH]cn2)C(=O)N2CCC[C@H]2C(=O)N[C@@H](Cc2ccccc2)C(=O)O)NC(=O)[C@H](Cc2ccc(O)cc2)NC(=O)[C@@H](NC(=O)[C@H](CCCN=C(N)N)NC(=O)CNC)CSSC[C@@H](C(=O)N[C@@H](Cc2c[nH]cn2)C(=O)N2CCC[C@H]2C(=O)N[C@@H](Cc2ccccc2)C(=O)O)NC(=O)[C@H](Cc2ccc(O)cc2)NC1=O (I: H-[Sar]RCYCHPF-OH / II: H-[Sar]RCYCHPF-OH; disulfide I:3-II:5, I:5-II:3) |  | 28
15 | CNCC(=O)N[C@@H](CCCNC(=N)N)C(=O)N[C@H]1CCSSCC[C@@H](C(=O)N[C@@H](Cc2cnc[nH]2)C(=O)N2CCC[C@H]2C(=O)N[C@@H](Cc2ccccc2)C(=O)O)NC(=O)[C@H](Cc2ccc(O)cc2)NC1=O (H-[Sar]R[hCys]Y[hCys]HPF-OH; disulfide 3-5) |  | 1.3
16 | CNCC(=O)N[C@@H](CCCN=C(N)N)C(=O)N[C@H]1CC(=O)NCCC[C@@H](C(=O)N[C@@H](Cc2c[nH]cn2)C(=O)N2CCC[C@H]2C(=O)N[C@@H](Cc2ccccc2)C(=O)O)NC(=O)[C@H](Cc2ccc(O)cc2)NC1=O (H-[Sar]RDY[Orn]HPF-OH; lactam 3-5) |  | 683
17 | CNCC(=O)N[C@@H](CCCN=C(N)N)C(=O)N[C@H]1CCSS[C@H]2C[C@@H](C(=O)N[C@@H](Cc3c[nH]cn3)C(=O)N3CCC[C@H]3C(=O)N[C@@H](Cc3ccccc3)C(=O)O)N(C2)C(=O)[C@H](Cc2ccc(O)cc2)NC1=O (H-[Sar]R[hCys]Y[Pro(4S-SH)]HPF-OH; disulfide 3-5) | 690 | 110
18 | CNCC(=O)N[C@@H](CCCN=C(N)N)C(=O)N[C@H]1CCSSCC[C@@H](C(=O)N[C@@H](Cc2c[nH]cn2)C(=O)N2CCC[C@H]2C(=O)N[C@@H](Cc2ccccc2)C(=O)O)NC(=O)[C@H](Cc2ccc(O)cc2)NC1=O (H-[Sar]R[hCys]Y[hCys]HPF-OH; disulfide 3-5) | 3.2 | 
19 | CNCC(=O)N[C@@H](CCCN=C(N)N)C(=O)N[C@H]1CSS[C@@H]2C[C@@H](C(=O)N[C@@H](Cc3c[nH]cn3)C(=O)N3CCC[C@H]3C(=O)N[C@@H](Cc3ccccc3)C(=O)O)N(C2)C(=O)[C@H](Cc2ccc(O)cc2)NC1=O (H-[Sar]RCY[Pro(4R-SH)]HPF-OH; disulfide 3-5) | 160 | 18
20 | CNCC(=O)N[C@@H](CCCN=C(N)N)C(=O)N1C[C@H]2C[C@H]1C(=O)N[C@@H](Cc1ccc(O)cc1)C(=O)N[C@H](C(=O)N[C@@H](Cc1c[nH]cn1)C(=O)N1CCC[C@H]1C(=O)N[C@@H](Cc1ccccc1)C(=O)O)CCSS2 (H-[Sar]R[Pro(4R-SH)]Y[hCys]HPF-OH; disulfide 3-5) | 700 | 29
21 | CNCC(=O)N[C@@H](CCCN=C(N)N)C(=O)N[C@H]1CSSC[C@@H](C(=O)O)NC(=O)[C@@H]2CCCN2C(=O)[C@H](Cc2c[nH]cn2)NC(=O)[C@H](C(C)C)NC(=O)[C@H](Cc2ccc(O)cc2)NC1=O (H-[Sar]RCYVHPC-OH; disulfide 3-8) |  | 520
22 | CNCC(=O)N[C@@H](CCCN=C(N)N)C(=O)N[C@H]1CSSC[C@@H](C(=O)N[C@@H](Cc2ccccc2)C(=O)O)NC(=O)[C@H](Cc2c[nH]cn2)NC(=O)[C@H](C(C)C)NC(=O)[C@H](Cc2ccc(O)cc2)NC1=O (H-[Sar]RCYVHCF-OH; disulfide 3-7) |  | 1230
23 | CNCC(=O)N[C@@H](CCCN=C(N)N)C(=O)N[C@H]1CSSC[C@@H](C(=O)N[C@@H](Cc2c[nH]cn2)C(=O)N2CCC[C@H]2C(=O)N[C@@H](Cc2ccccc2)C(=O)O)NC(=O)[C@H](Cc2ccc(O)cc2)NC1=O (H-[Sar]RCYCHPF-OH; disulfide 3-5) |  | 7.6

Reference: ChEMBL document CHEMBL1126724, “Multiple binding modes for the receptor-bound conformations of cyclic AII agonists” (J Med Chem, 1993)
